Laboratory results taken from ChEMBL document CHEMBL1152435, “Efficacious 11beta-hydroxysteroid dehydrogenase type I inhibitors in the diet-induced obesity mouse model” (J Med Chem, 2009).
Active and inactive are the calls of the source. The calls are words filed in the database; no cut-off is given here.

Key:
[1] = Metabolic stability in mouse liver microsomes; assay type: ADME, Microsome; conditions: read-out: Stability
[2] = Metabolic stability in human liver microsomes; assay type: ADME, Microsome; conditions: read-out: Stability
[3] = test system: Cynomolgus monkey; test: Reduction of plasma insulin level in normal cynomolgus monkey at 1 mg/kg after 8 hrs; assay type: functional, Macaca fascicularis; set-up: scale not given: the % may be the effect or the level left
[4] = test system: Cynomolgus monkey; test: Reduction of plasma insulin level in normal cynomolgus monkey at 3 mg/kg after 8 hrs; assay type: functional, Macaca fascicularis; set-up: scale not given: the % may be the effect or the level left
[5] = test system: Mus musculus; test: Inhibition of 11betaHSD1 in C57Bl6 mouse epididymal fat tissue assessed as conversion of [3H]cortisone to [3H]cortisol at 10 mg/kg, po after 5 hrs; assay type: functional; conditions: C57Bl6, Adipose tissue
Summary of the method: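 Mice were killed 5 h after a single oral dose. Whole liver and epididymal fat were excised, and each intact tissue was incubated in medium containing [3H]-cortisone to measure ex vivo 11β-HSD1 activity.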

[6] = Clearance in C57/B6 mouse at 2 mg/kg, iv; assay type: ADME, organism-based; set-up: dose 2 mg/kg, route intravenous; conditions: in vivo
[7] = Volume of distribution at steady state in C57/B6 mouse at 2 mg/kg, iv; assay type: ADME, organism-based; set-up: dose 2 mg/kg, route intravenous; conditions: in vivo, read-out: Vdss
[8] = AUC in C57/B6 mouse at 2 mg/kg, iv; assay type: ADME, organism-based; set-up: dose 2 mg/kg, route intravenous; conditions: plasma
[9] = Half life in C57/B6 mouse at 2 mg/kg, iv; assay type: ADME, organism-based; set-up: dose 2 mg/kg, route intravenous; conditions: in vivo
[10] = Cmax in C57/B6 mouse at 10 mg/kg, po; assay type: ADME, organism-based; set-up: dose 10 mg/kg, route oral; conditions: in vivo
[11] = Tmax in C57/B6 mouse at 10 mg/kg, po; assay type: ADME, organism-based; set-up: dose 10 mg/kg, route oral; conditions: in vivo
[12] = AUC in C57/B6 mouse at 10 mg/kg, po; assay type: ADME, organism-based; set-up: dose 10 mg/kg, route oral; conditions: plasma
[13] = Half life in C57/B6 mouse at 10 mg/kg, po; assay type: ADME, organism-based; set-up: dose 10 mg/kg, route oral; conditions: in vivo
[14] = Oral bioavailability in C57/B6 mouse at 10 mg/kg; assay type: ADME, organism-based; conditions: in vivo
[15] = test system: Mus musculus; test: Inhibition of 11betaHSD1 in DIO-C57B6 mouse liver at 30 mg/kg in food containing 0.5 mg/gram of high fat diet after 96 hrs; assay type: functional
[16] = Drug level in DIO-C57/B6 mouse serum in stress free condition at 30 mg/kg in food containing 0.5 mg/gram of high fat diet for 31 days measured on day 4 at 10 am; assay type: ADME, organism-based; set-up: dose 30 mg/kg; conditions: po, read-out: Drug uptake
[17] = Drug level in DIO-C57/B6 mouse liver in stress free condition at 30 mg/kg in food containing 0.5 mg/gram of high fat diet for 31 days measured on day 4 at 10 am; assay type: ADME, organism-based; set-up: dose 30 mg/kg; conditions: po, read-out: Drug uptake
[18] = Drug level in DIO-C57/B6 mouse fat in stress free condition at 30 mg/kg in food containing 0.5 mg/gram of high fat diet for 31 days measured on day 4 at 10 am; assay type: ADME, organism-based; set-up: dose 30 mg/kg; conditions: fat (adipose tissue), po, read-out: Drug uptake
[19] = Drug level in DIO-C57/B6 mouse serum in stress free condition at 30 mg/kg in food containing 0.5 mg/gram of high fat diet for 31 days measured on day 4 at 10 pm; assay type: ADME, organism-based; set-up: dose 30 mg/kg; conditions: po, read-out: Drug uptake
[20] = Drug level in DIO-C57/B6 mouse liver in stress free condition at 30 mg/kg in food containing 0.5 mg/gram of high fat diet for 31 days measured on day 4 at 10 pm; assay type: ADME, organism-based; set-up: dose 30 mg/kg; conditions: po, read-out: Drug uptake
[21] = Drug level in DIO-C57/B6 mouse fat in stress free condition at 30 mg/kg in food containing 0.5 mg/gram of high fat diet for 31 days measured on day 4 at 10 pm; assay type: ADME, organism-based; set-up: dose 30 mg/kg; conditions: fat (adipose tissue), po, read-out: Drug uptake
[22] = test system: Mus musculus; test: Reduction in glucose level in DIO-C57/B6 mouse serum in stress free condition administered compound at 0.5 mg/gram of high fat diet by 28 day food mix study; assay type: functional, organism-based
[23] = test system: Mus musculus; test: Reduction in insulin level in DIO-C57/B6 mouse serum in stress free condition administered compound at 0.5 mg/gram of high fat diet by 28 day food mix study; assay type: functional, organism-based
[24] = in vitro; conditions: mouse, liver microsomes
[25] = in vitro; conditions: human, liver microsomes

SMILES: C[C@@H]1CN(c2ccc(F)cc2C(F)(F)F)CCN1S(=O)(=O)c1cccc(-n2cncn2)c1
- half-life [1]: 0.2 h
- half-life [2]: 0.283 h

SMILES: N#Cc1ccc(-c2ccc(S(=O)(=O)Nc3cccc(N)n3)cc2)cc1
- Activity [3]: 54%
- Activity [4]: 60%

SMILES: C[C@@H]1CN(c2ccc(F)cc2C(F)(F)F)CCN1S(=O)(=O)c1ccc(C(N)=O)cc1Cl
- inhibition in vivo at 10 mg/kg [5]: 80%
- clearance [6]: 5 mL/min/kg
- Vd [7]: 2.6 L/kg
- AUC [8]: 6740 ng·h/mL
- half-life [9]: 7.3 h
- Cmax [10]: 1440 ng/mL
- Tmax [11]: 4 h
- AUC [12]: 17000 ng·h/mL
- half-life [13]: 7.2 h
- bioavailability [14]: 50%
- inhibition in vivo at 30 mg/kg [15]: 95%
- concentration at 744 h [16]: 1140 ng/mL
- concentration at 744 h [17]: 8130 ng/g
- concentration at 744 h [18]: 3620 ng/g
- concentration at 744 h [19]: 1090 ng/mL
- concentration at 744 h [20]: 9540 ng/g
- concentration at 744 h [21]: 3360 ng/g
- Activity [22]: Active
- Activity [23]: Active
- half-life [24]: > 0.5 h
- half-life [25]: > 0.5 h
